Test results from article PMC2758331 (Biochemistry, 2009).

Legend:
[1] = target: T1, mDia1-FH2 (Mus musculus, UniProt O08808); experiment: pyrene-actin polymerization assay, actin assembly by mDia1-FH2; assay type: biochemical
How it was run: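 Recombinant mouse mDia1 FH2 domain (aa 748–1175) at 2.5 nM with 4 μM actin (5% pyrene-labelled), across a range of test compound concentrations. Polymerization followed by pyrene fluorescence (emission 410 nm). Signal corrected for quenching by the test compound. Dose-response curves calculated from the polymerization curves give IC50 and Hill coefficient.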

[2] = target: actin (Oryctolagus cuniculus, UniProt P68135); experiment: spontaneous polymerization of actin alone; assay type: biochemical; conditions: concentrations up to 50 μM
[3] = target: mDia2-FH2 (Mus musculus, UniProt Q9Z207); experiment: pyrene-actin polymerization assay, actin assembly by mDia2-FH2; assay type: biochemical; conditions: potency and Hill coefficients
Sequence of mDia2-FH2 (Q9Z207 615-1013 limits assumed): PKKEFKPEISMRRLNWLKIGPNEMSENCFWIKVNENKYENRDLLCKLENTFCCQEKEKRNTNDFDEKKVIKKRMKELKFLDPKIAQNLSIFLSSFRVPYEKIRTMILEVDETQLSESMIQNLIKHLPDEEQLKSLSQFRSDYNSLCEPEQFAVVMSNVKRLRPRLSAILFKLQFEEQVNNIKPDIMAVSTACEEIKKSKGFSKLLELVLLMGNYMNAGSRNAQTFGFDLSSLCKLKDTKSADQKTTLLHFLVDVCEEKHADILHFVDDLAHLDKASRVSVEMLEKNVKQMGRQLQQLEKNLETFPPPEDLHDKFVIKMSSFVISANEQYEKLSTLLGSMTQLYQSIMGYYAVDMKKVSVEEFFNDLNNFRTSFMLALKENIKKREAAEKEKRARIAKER
How it was run: (§1)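 Pyrene-actin polymerization (emission read at 410 nm) driven by 2.5 nM mDia2-FH2, 20 nM INF2-(FH1-FH2) or 200 nM FRL1-(FH1-FH2), with the test compound titrated. Fluorescence corrected for compound quenching. Dose-response curves derived from the polymerization traces give IC50 and Hill coefficient.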

[4] = target: T2, mDia3-FH2 (Mus musculus, UniProt O70566); experiment: pyrene-actin polymerization assay, actin assembly by mDia3-FH2; assay type: biochemical; conditions: at any concentration tested
T2 sequence (O70566 625-1025 limits assumed): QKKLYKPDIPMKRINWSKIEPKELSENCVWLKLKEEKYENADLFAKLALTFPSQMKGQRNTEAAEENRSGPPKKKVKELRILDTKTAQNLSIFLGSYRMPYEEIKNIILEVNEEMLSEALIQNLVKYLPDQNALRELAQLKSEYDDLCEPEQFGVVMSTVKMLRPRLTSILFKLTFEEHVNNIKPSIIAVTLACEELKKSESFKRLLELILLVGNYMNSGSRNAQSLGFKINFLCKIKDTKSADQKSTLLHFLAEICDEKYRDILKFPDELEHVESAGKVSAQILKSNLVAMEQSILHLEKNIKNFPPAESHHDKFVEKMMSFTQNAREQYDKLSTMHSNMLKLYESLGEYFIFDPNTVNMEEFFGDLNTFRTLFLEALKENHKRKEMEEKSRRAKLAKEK
How it was run: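 Pyrene-actin polymerization (emission 410 nm) with mDia3-FH2 in two formats: 10 nM mDia3-FH2 in test compound titrations for dose-response curves (IC50, Hill coefficient), and 2.5 nM mDia3-FH2 with or without 50 μM test compound. Fluorescence corrected for compound quenching.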

[5] = target: T3, FRL1-(FH1-FH2) (Mus musculus, UniProt Q9JL26); experiment: pyrene-actin polymerization assay, actin assembly by FRL1; assay type: biochemical; conditions: at 50 μM
T3 sequence (Q9JL26 627-1018 limits assumed): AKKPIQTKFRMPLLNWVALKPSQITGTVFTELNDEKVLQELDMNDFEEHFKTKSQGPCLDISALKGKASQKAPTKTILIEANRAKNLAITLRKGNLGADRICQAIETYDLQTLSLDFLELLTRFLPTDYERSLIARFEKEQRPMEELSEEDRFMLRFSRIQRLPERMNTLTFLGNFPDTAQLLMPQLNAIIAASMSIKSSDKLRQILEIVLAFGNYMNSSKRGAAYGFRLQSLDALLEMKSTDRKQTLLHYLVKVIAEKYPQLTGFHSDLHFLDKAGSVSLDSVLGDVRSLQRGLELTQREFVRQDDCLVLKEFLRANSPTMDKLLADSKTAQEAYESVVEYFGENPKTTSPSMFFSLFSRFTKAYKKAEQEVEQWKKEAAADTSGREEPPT
How it was run: as §1

[6] = target: INF2-(FH1-FH2) (Mus musculus, UniProt Q0GNC1); experiment: pyrene-actin polymerization assay, actin assembly by INF2; assay type: biochemical; conditions: at saturating concentrations
Sequence of INF2-(FH1-FH2) (Q0GNC1 589-979 limits assumed): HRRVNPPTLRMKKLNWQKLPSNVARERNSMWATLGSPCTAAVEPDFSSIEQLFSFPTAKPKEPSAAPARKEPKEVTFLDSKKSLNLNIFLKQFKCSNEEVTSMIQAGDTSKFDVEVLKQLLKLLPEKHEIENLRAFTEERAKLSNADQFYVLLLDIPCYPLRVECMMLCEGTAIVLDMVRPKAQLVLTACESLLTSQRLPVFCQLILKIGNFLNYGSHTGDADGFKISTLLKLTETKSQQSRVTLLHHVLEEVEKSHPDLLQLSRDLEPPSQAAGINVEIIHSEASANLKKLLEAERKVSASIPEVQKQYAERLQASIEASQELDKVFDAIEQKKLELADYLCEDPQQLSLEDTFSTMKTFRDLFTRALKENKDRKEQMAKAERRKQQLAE
How it was run: as §1

[7] = target: T1, mDia1-FH2; experiment: equilibrium dialysis, direct binding to mDia1-FH2
[8] = target: T2, mDia3-FH2; experiment: equilibrium dialysis, direct binding to mDia3-FH2

T1 sequence (O08808 748-1175): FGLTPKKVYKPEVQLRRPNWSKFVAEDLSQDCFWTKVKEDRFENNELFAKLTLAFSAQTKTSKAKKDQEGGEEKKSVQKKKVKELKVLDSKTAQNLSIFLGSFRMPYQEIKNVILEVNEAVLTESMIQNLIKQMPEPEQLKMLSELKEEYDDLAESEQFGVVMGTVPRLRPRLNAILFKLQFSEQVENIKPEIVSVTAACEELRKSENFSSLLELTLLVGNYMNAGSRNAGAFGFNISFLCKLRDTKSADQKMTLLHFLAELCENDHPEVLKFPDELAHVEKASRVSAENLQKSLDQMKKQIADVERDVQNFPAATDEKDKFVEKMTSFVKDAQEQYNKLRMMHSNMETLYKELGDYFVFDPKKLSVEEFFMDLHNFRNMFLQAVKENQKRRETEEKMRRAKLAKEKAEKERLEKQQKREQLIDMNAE

O=S(=O)(O)c1cc(O)c2c(N=Nc3c(S(=O)(=O)O)cc4cc(S(=O)(=O)O)cc(O)c4c3O)cc(S(=O)(=O)O)cc2c1 [compound 1, 2-(8-hydroxy-3,6-disulfo-1-naphthylazo)-1,8-dihydroxy-naphthalene-3,6-disulfonic acid]
Hill coefficient, inhibition of actin assembly by mDia1-FH2 [1]: 2.4 | IC50 [1]: 490 nM | inhibitory effect toward polymerization of actin alone [2]: Neither 1 nor 2 shows any inhibitory effect

Nc1ccc(Br)cc1-c1nc2ccccc2[nH]c1=O [compound 2, 3-(2-amino-5-bromophenyl)-1H-quinoxalin-2-one]
Hill coefficient, inhibition of actin assembly by mDia1-FH2 [1]: 7.6 | IC50 [1]: 2100 nM | inhibition of filament assembly by mDia2-FH2 compared with mDia1-FH2 (in words) [3]: comparable | inhibitory activity toward actin assembly by mDia3-FH2 (in words) [4]: no inhibitory activity | inhibition of FRL1 [5]: incomplete | maximal inhibition of INF2 activity [6]: ≤ 75% | inhibitory effect toward polymerization of actin alone [2]: Neither 1 nor 2 shows any inhibitory effect | binding to mDia1-FH2 by equilibrium dialysis [7]: effectively retained 2 in a dose-dependent manner | binding to mDia3-FH2 by equilibrium dialysis [8]: no binding
